For orientation: ΔTm means the shift of the melting midpoint relative to a reference. What is called IC50 is the point on the concentration scale where inhibition reaches its midpoint. Read a low IC50 as inhibition by little substance. A word on the LD50: it is the dose expected to kill half of the subjects tested.

This note sets out measurements from ChEMBL document CHEMBL1806449, “A class of Trp-Trp-AA-OBzl: Synthesis, in vitro anti-proliferation/in vivo anti-tumor evaluation, intercalation-mechanism investigation and 3D QSAR analysis” (Eur J Med Chem, 2011).

For data set [1], the system named is Nucleic Acid. Nature of the data set: Binding affinity to double stranded calf thymus DNA assessed as change in melting temperature per minute. The data set is classed as nucleic-acid assay. The settings on record: Bos taurus. An outline of the steps: (§1)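 CT DNA in PBS pH 7.4, alone or with compound; temperature raised 1 °C/min with absorbance at 279 nm; Tm taken as temperature giving 50% absorbance increase.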

Data set [2] deals with Mus musculus. Nature of the data set: Toxicity in ICR mouse xenografted with mouse S180 cells assessed as effect on kidney weight at 8.9 umol/kg. In kind it is organism-based, CCRF S-180. As to conditions: in vivo. An outline of the steps: (§2)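 S180-bearing male ICR mice (10–12 weeks; 1×10^7 cells s.c. right oxter; 12 per group), daily i.p. 8.9 µmol/kg for seven days starting 24 h after implantation; NS, cytarabine and doxorubicin controls; liver, brain, kidney weights, spleen index and body-weight gain recorded.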

Data set [3] concerns Mus musculus. Put plainly: Toxicity in ICR mouse xenografted with mouse S180 cells assessed as effect on liver weight at 8.9 umol/kg. The data set is classed as organism-based, CCRF S-180. As to conditions: in vivo. The essentials: as §2
For data set [4], the system named is Mus musculus. Nature of the data set: Acute toxicity in ICR mouse assessed as jumping at 500 mg/kg, ip administered qd for 7 days. Further details: dose 500 mg/kg, route intraperitoneal. In kind it is organism-based. The settings on record: in vivo, 168 h.
Data set [5] concerns CCRF S-180. Put plainly: Antiproliferative activity against mouse S180 cells after 48 hrs by MTT assay. In kind it is functional, cell-based. The settings on record: CCRF S-180, 48 h.
In data set [6] the test system is Nucleic Acid. Nature of the data set: Binding affinity to calf thymus DNA assessed as increase in DNA viscosity at compound to DNA ratio of 0.36. The settings on record: Bos taurus. In kind it is nucleic-acid assay. An outline of the steps:
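Relative viscosity of CT DNA solutions measured at compound/CT DNA ratios 0–0.36.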

For the next data set, the system named is K562. Put plainly: Antiproliferative activity against human K562 cells after 48 hrs by MTT assay. As to conditions: K562, 48 h. The data set is classed as functional, cell-based. (In general: Tetrazolium dyes change colour on reduction, which living cells bring about.)
In data set [7] the test system is CCRF S-180. Nature of the data set: Antitumor activity against mouse S180 cells xenografted in ICR mouse assessed as tumor growth inhibition at 0.89 umol/kg, ip administered 1 day after tumor inoculation qd for 7 days. In kind it is functional. The settings on record: CCRF S-180, ip, read-out: GI. The essentials: (§3)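 Male ICR mice 10–12 weeks; S180 from ascites serially transplanted weekly; 1×10^7 viable cells in 0.2 ml NS implanted s.c. at right oxter; 24 h later randomized (10 per group); daily i.p. 8.9, 0.89 or 0.089 µmol/kg/day in 0.2 ml NS, 7 days; NS and cytarabine controls; sacrificed 24 h after last dose; inhibition % = [1−(Tw/Cw)]×100.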

For another data set, the system named is HepG2. Nature of the data set: Antiproliferative activity against human HepG2 cells after 48 hrs by MTT assay. The data set is classed as functional, cell-based. As to conditions: HepG2, 48 h.
The subject of the next data set is H22. Put plainly: Antiproliferative activity against mouse H22 cells after 48 hrs by MTT assay. The data set is classed as functional, cell-based. The settings on record: H22, 48 h.
In data set [8] the test system is Mus musculus. Put plainly: Acute toxicity in ICR mouse assessed as tetanus at 500 mg/kg, ip administered qd for 7 days. The data set is classed as organism-based. Details: dose 500 mg/kg, route intraperitoneal. As to conditions: in vivo, 168 h.
Data set [9] concerns Mus musculus. Nature of the data set: Acute toxicity in ICR mouse assessed as mortality at 500 mg/kg, ip administered qd for 7 days. The data set is classed as organism-based. Details: dose 500 mg/kg, route intraperitoneal. The settings on record: in vivo, 168 h.
The subject of data set [10] is Nucleic Acid. Put plainly: Binding affinity to double strand calf thymus DNA assessed as melting temperature. The data set is classed as nucleic-acid assay. As to conditions: Bos taurus. The essentials:
as §1

Data set [11] has as its system Mus musculus. Nature of the data set: Toxicity in ICR mouse xenografted with mouse S180 cells assessed as increase in spleen index at 8.9 umol/kg. In kind it is organism-based, CCRF S-180. As to conditions: in vivo. The essentials:
as §2

For data set [12], the system named is CCRF S-180. Nature of the data set: Antitumor activity against mouse S180 cells xenografted in ICR mouse assessed as tumor growth inhibition at 8.9 umol/kg, ip administered 1 day after tumor inoculation qd for 7 days. In kind it is functional. As to conditions: CCRF S-180, ip, read-out: GI. An outline of the steps: as §3
The subject of data set [13] is Mus musculus. Put plainly: Acute toxicity in ICR mouse assessed as supination at 500 mg/kg, ip administered qd for 7 days. The data set is classed as organism-based. Details: dose 500 mg/kg, route intraperitoneal. As to conditions: in vivo, 168 h.
The subject of data set [14] is Mus musculus. Put plainly: Acute toxicity in ICR mouse assessed as apparent changes in any organ at 500 mg/kg, ip administered qd for 7 days. The data set is classed as organism-based. Further details: dose 500 mg/kg, route intraperitoneal. As to conditions: in vivo, 168 h.
Data set [15] relates to Mus musculus. Put plainly: Acute toxicity in ICR mouse assessed as twitch at 500 mg/kg, ip administered qd for 7 days. In kind it is organism-based. Details: dose 500 mg/kg, route intraperitoneal. As to conditions: in vivo, 168 h.
In data set [16] the test system is CCRF S-180. Put plainly: Antitumor activity against mouse S180 cells xenografted in ICR mouse assessed as tumor growth inhibition at 0.089 umol/kg, ip qd administered 1 day after tumor inoculation for 7 days. In kind it is functional. As to conditions: CCRF S-180, ip, read-out: GI. An outline of the steps:
as §3

The test system of data set [17] is Mus musculus. Put plainly: Acute toxicity in ICR mouse assessed as tremors at 500 mg/kg, ip administered qd for 7 days. The data set is classed as organism-based. Further details: dose 500 mg/kg, route intraperitoneal. As to conditions: in vivo, 168 h.
In the next data set the test system is B16. Put plainly: Antiproliferative activity against mouse B16 cells after 48 hrs by MTT assay. In kind it is functional, cell-based. As to conditions: B16, 48 h.
Data set [18] has as its system Mus musculus. Nature of the data set: Toxicity in ICR mouse xenografted with mouse S180 cells assessed as effect on brain weight at 8.9 umol/kg. The settings on record: in vivo. The data set is classed as organism-based, CCRF S-180. The essentials: as §2
Data set [19] can be described thus: Acute toxicity in ip dosed ICR mouse assessed as lethal dose. In kind it is organism-based. The settings on record: in vivo. An outline of the steps: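 Male ICR mice, 24 weeks old, got a single i.p. injection of 500 mg/kg in 0.2 ml NS (normal saline). They were watched for 7 days for neurotoxic behaviour (tremor, twitch, jumping, tetanus, supination) and for death.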

For data set [20], the system named is Mus musculus. Nature of the data set: Toxicity in ICR mouse xenografted with mouse S180 cells assessed as increase in body weight at 8.9 umol/kg. In kind it is organism-based, CCRF S-180. The settings on record: in vivo. The essentials: as §2
Data set [21] deals with Mus musculus. Put plainly: Toxicity in ICR mouse xenografted with mouse S180 cells assessed as increase in body weight at 2 umol/kg. In kind it is organism-based, CCRF S-180. As to conditions: in vivo.
Data set [22] relates to Mus musculus. Put plainly: Toxicity in ICR mouse xenografted with mouse S180 cells assessed as effect on liver weight at 2 umol/kg. The data set is classed as organism-based, CCRF S-180. The settings on record: in vivo.
Data set [23] deals with Mus musculus. Put plainly: Toxicity in ICR mouse xenografted with mouse S180 cells assessed as increase in spleen index at 2 umol/kg. The data set is classed as organism-based, CCRF S-180. The settings on record: in vivo.
Data set [24] concerns Mus musculus. Nature of the data set: Toxicity in ICR mouse xenografted with mouse S180 cells assessed as effect on kidney weight at 2 umol/kg. The data set is classed as organism-based, CCRF S-180. The settings on record: in vivo.
Data set [25] concerns Mus musculus. Nature of the data set: Toxicity in ICR mouse xenografted with mouse S180 cells assessed as effect on brain weight at 2 umol/kg. In kind it is organism-based, CCRF S-180. As to conditions: in vivo.

The source made the active and inactive calls. No cut-off for these calls is given here. Peptide text beside a SMILES is read from it. * marks the point of attachment. OBn = c1ccc(CO*)cc1 Where only a bound is given, the exact number is not on record here.

`CC(C)[C@H](NC(=O)[C@H](Cc1c[nH]c2ccccc12)NC(=O)[C@@H](N)Cc1c[nH]c2ccccc12)C(=O)OCc1ccccc1` (H-Trp-Trp-Val-OBn): in the data set with Nucleic Acid [1], the ΔTm is 1 °C. Further, the Activity in the data set with Mus musculus [2] is recorded as 0.15 g; in the data set with Mus musculus [3], 1.89 g; with Mus musculus [4], “Non-toxic”; with Mus musculus [8] it was “Non-toxic”; with Mus musculus [9], “Non-toxic”; in the data set on Mus musculus [11] it was 7.97. The Activity entry in the data set with Mus musculus [13] is reported as “Non-toxic”; with Mus musculus [14], “Non-toxic”; with Mus musculus [15], “Non-toxic”; in the data set on Mus musculus [17], “Non-toxic”; in the data set on Mus musculus [18], 0.27 g; in the data set on Mus musculus [20] it was 9.97 g. Besides, the IC50 in the data set on CCRF S-180 [5] was 8.14 µM; in the data set on K562 it was 8.27 µM; in the data set with HepG2, 9.49 µM; in the data set on H22, 9.97 µM; with B16, 11.2 µM. In the data set with Nucleic Acid [6], the outcome was Active. Also, the inhibition in vivo at 0.89 µmol/kg in the data set on CCRF S-180 [7] was 70.2%. In the data set on Nucleic Acid [10], the Tm was 22 °C. The inhibition in vivo at 8.9 µmol/kg in the data set with CCRF S-180 [12] worked out at 79.5%. For the same molecule, in the data set on CCRF S-180 [16], the inhibition in vivo at 0.089 µmol/kg was found to be 41.7%. Further, in data set [19], the LD50 was > 500 mg/kg.
As for `Nc1ccn([C@@H]2O[C@H](CO)[C@@H](O)[C@@H]2O)c(=O)n1` [CYTARABINE], the Activity in the data set on Mus musculus [21] came out at 7.12 g; with Mus musculus [22] it was 1.62 g; in the data set with Mus musculus [23], 7.5; in the data set with Mus musculus [24], 0.16 g; in the data set on Mus musculus [25], 0.29 g. Further, the IC50 in the data set on CCRF S-180 [5] was 25.4 µM; with K562 it was 24.3 µM; with HepG2 it was 26.2 µM; with H22, 26 µM; in the data set on B16, 30.6 µM. Moreover, the inhibition in vivo at 0.89 µmol/kg in the data set on CCRF S-180 [7] amounted to 20.6%. Also, the inhibition in vivo at 8.9 µmol/kg in the data set with CCRF S-180 [12] amounted to 31.9%. For the same molecule, the inhibition in vivo at 0.089 µmol/kg with CCRF S-180 [16] was found to be 7.86%.
